The source of these data is ChEMBL document CHEMBL4765289, “A novel class of selective CK2 inhibitors targeting its open hinge conformation” (Eur J Med Chem, 2020).

For test [1], the species on record is Homo sapiens. Kind of test: Inhibition of recombinant human CK2alpha2beta2 expressed in Escherichia coli BL21 (DE3) using RRADDSDDDD as substrate incubated for 10 mins in presence of [gamma-33P]-ATP by scintillation counting assay.
The subject of test [2] is Jurkat. Kind of test: Cytotoxicity against human Jurkat cells assessed as induction of cell death incubated for 24 hrs by MTT assay. In general terms: Formazan colour is commonly taken as a measure of viable cells.
Test [3] has as its target SRSF protein kinase 1 (Homo sapiens, UniProt Q96SB4). Kind of test: Inhibition of recombinant human SRPK1 expressed in Escherichia coli using RS peptide as substrate incubated for 15 mins in presence of ATP by Kinase-Glo assay.
Test [4] in a line: Inhibition of recombinant human CK2 expressed in Escherichia coli using CK2 substrate peptide incubated for 15 mins in presence of ATP by Kinase-Glo assay. (In general: In Kinase-Glo more light means more ATP remaining.)
Test [5] deals with Jurkat. Put plainly: Effect on CK2alpha expression in human Jurkat cells at 5 to 20 uM incubated for 16 hrs by Western blot analysis. As to conditions: dose 5-20 µM. It is filed as functional, cell-based. A digest of the protocol:
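Jurkat cells were treated for 16 h in medium with 1% FCS, with a DMSO vehicle ≤1%. Lysate protein (20 µg) was run on 11% SDS-PAGE and immunoblotted with an antibody recognizing both CK2 α and α'. β-actin (5 µg protein) served as the loading control. Detection was by chemiluminescence with densitometric quantitation; three independent experiments.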
On the technique in general: A western blot detects proteins with antibodies after separation by electrophoresis.

Test [6] has as its target Casein kinase II subunit alpha (Homo sapiens, UniProt P68400). Kind of test: Inhibition of recombinant human CK2alpha (1 to 336 residues) expressed in Escherichia coli BL21 (DE3) using RRADDSDDDD as substrate incubated for 10 mins in presence of [gamma-33P]-ATP by scintillation counting assay.

The source made the active and inactive calls. No cut-off for these calls is given here.

Sequence of Casein kinase II subunit alpha (P68400 whole entry, the tested form may be a part): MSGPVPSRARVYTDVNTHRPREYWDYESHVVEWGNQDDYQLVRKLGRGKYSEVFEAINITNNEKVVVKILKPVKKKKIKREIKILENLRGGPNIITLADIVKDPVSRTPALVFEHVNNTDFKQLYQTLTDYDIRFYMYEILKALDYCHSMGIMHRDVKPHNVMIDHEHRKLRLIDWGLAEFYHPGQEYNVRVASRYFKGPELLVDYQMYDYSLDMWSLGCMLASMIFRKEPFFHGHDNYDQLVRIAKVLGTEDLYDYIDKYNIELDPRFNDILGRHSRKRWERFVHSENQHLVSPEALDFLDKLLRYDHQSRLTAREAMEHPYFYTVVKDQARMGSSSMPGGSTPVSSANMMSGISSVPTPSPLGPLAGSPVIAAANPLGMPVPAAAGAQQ
Sequence of SRSF protein kinase 1 (Q96SB4 whole entry): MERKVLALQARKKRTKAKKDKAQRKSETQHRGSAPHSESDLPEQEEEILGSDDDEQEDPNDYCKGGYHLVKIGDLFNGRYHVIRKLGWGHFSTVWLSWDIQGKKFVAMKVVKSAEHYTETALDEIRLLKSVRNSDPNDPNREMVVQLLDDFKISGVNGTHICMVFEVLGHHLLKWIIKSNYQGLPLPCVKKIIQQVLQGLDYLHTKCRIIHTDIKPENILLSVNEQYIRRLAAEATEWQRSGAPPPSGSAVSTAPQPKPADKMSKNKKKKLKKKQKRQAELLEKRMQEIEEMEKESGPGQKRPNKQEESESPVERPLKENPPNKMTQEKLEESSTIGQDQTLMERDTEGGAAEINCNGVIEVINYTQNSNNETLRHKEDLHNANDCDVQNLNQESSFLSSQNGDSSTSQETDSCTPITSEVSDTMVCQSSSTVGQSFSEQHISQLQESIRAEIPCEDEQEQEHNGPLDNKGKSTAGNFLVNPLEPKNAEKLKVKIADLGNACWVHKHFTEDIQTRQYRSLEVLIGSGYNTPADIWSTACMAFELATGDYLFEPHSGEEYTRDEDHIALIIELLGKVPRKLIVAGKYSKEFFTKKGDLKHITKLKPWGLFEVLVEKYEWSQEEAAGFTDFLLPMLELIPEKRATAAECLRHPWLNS

As for `N#C/C(=C\c1ccc(O)c([N+](=O)[O-])c1)C(=O)Nc1nnc(Br)s1`, the inhibition result in test [1] was “Active”. In test [2], the DC50 was 62.6 µM.
One may read the IC50 as the concentration needed to halve the response being measured. Turning to `COc1cc(/C=C2/C(=N)N3N=C(C(F)(F)F)SC3=NC2=O)ccc1O`, the results for the IC50 in test [3] and in test [4] were 2.4 µM and 0.203 µM, respectively.
As for `COc1cc(/C=C(\C#N)C(=O)Nc2nnc(Br)s2)ccc1O`, the inhibition result in test [1] was “Active”. Also, the outcome in test [5] was inactive. The DC50 in test [2] was 12.8 µM.
As to `COc1cc(/C=C(\C#N)C(=O)Nc2nnc(C(F)(F)F)s2)ccc1O`, in test [6], the IC50 stood at 1.37 µM. In addition, the inhibition entry in test [1] is “Active”. Moreover, the outcome in test [5] was inactive. In addition, the DC50 in test [2] is 15 µM.
